According to ChEMBL document CHEMBL1275600, “Prophylactic activity of intramuscular peramivir in mice infected with a recombinant influenza A/WSN/33 (H1N1) virus containing the H274Y neuraminidase mutation” (Antimicrob Agents Chemother, 2010):
Activity calls are given as the source filed them. The rule behind the calls is not given here.

Assays:
Mus musculus [1] = assay: Toxicity against oseltamivir-resistant Influenza A/WSN/33 (H1N1) virus expressing neuraminidase H274Y mutant gene infected BALB/c mouse assessed as weight loss at 90 mg/kg, im administered as single dose and measured after 14 days; assay type: organism-based; parameters: dose 90 mg/kg, route intramuscular; conditions: in vivo, 336 h
How it was run: (§1)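 Male BALB/c mice, groups of 12, received IM drug at 50 mg/ml in pH 3.0 buffered saline, starting 1 h before intranasal infection with 8 × 10^3 PFU of recombinant virus. Body weight was monitored daily for 14 days. Mean weight loss was compared across regimens by one-way ANOVA, with uninfected PBS-treated mice as reference.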

Influenza A virus [2] = assay: Antiviral activity against oseltamivir-resistant Influenza A/WSN/33 (H1N1) virus expressing neuraminidase H274Y mutant gene infected in BALB/c mouse assessed as log reduction in lung viral titer at 45 mg/kg, im administered as single dose and measured after 4 days; assay type: functional, A/WSN/1933(H1N1); conditions: route intramuscular
How it was run: (§2)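 Male BALB/c mice received IM drug at 50 mg/ml in pH 3.0 buffered saline, starting 1 h before intranasal infection with 8 × 10^3 PFU of recombinant virus. Subgroups of 4 were sacrificed on day 4. Lungs were homogenized in 2 ml PBS with antibiotics and spun at 600 × g for 10 min. Supernatants were plaque-titrated on MDBK cells in triplicate. Comparison to untreated infected mice used a two-tailed unpaired t test.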

Influenza A virus [3] = assay: Antiviral activity against oseltamivir-resistant Influenza A/WSN/33 (H1N1) virus expressing neuraminidase H274Y mutant gene infected in BALB/c mouse assessed as survival of mouse at 45 mg/kg, im administered as single dose; assay type: functional, organism-based; parameters: dose 45 mg/kg; conditions: A/WSN/1933(H1N1)
How it was run: (§3)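 Male BALB/c mice, 6–8 weeks old and 20–25 g, were randomized by weight, 4 per cage, in groups of 12. Drug at 50 mg/ml in saline buffered to pH 3.0 was given by IM hip injection, first dose 1 h before challenge. Mice were infected intranasally under isoflurane with 8 × 10^3 PFU of cell-grown recombinant virus in 30 μl PBS. Mortality was recorded daily for 14 days.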

Mus musculus [4] = assay: Toxicity against oseltamivir-resistant Influenza A/WSN/33 (H1N1) virus expressing neuraminidase H274Y mutant gene infected BALB/c mouse assessed as weight loss at 45 mg/kg, im administered as single dose and measured after 6 days; assay type: organism-based; parameters: dose 45 mg/kg, route intramuscular; conditions: in vivo, 144 h; how it was run: as §1
Influenza A virus [5] = assay: Antiviral activity against oseltamivir-resistant Influenza A/WSN/33 (H1N1) virus expressing neuraminidase H274Y mutant gene infected in BALB/c mouse assessed as survival of mouse at 90 mg/kg, im administered as single dose; assay type: functional, organism-based; parameters: dose 90 mg/kg; conditions: A/WSN/1933(H1N1); how it was run: as §3
Influenza A virus [6] = assay: Antiviral activity against oseltamivir-resistant Influenza A/WSN/33 (H1N1) virus expressing neuraminidase H274Y mutant gene infected in BALB/c mouse assessed as log reduction in lung viral titer at 45 mg/kg, im once daily for 5 days; assay type: functional, A/WSN/1933(H1N1); conditions: route intramuscular; how it was run: as §2
Mus musculus [7] = assay: Toxicity against oseltamivir-resistant Influenza A/WSN/33 (H1N1) virus expressing neuraminidase H274Y mutant gene infected BALB/c mouse assessed as weight loss at 45 mg/kg, im once daily for 5 days measured after 14 days; assay type: organism-based; parameters: dose 45 mg/kg, route intramuscular; conditions: in vivo, 336 h; how it was run: as §1
Influenza A virus [8] = assay: Antiviral activity against oseltamivir-resistant Influenza A/WSN/33 (H1N1) virus expressing neuraminidase H274Y mutant gene infected in BALB/c mouse assessed as survival of mouse at 45 mg/kg, im once daily for 5 days; assay type: functional, organism-based; parameters: dose 45 mg/kg; conditions: A/WSN/1933(H1N1); how it was run: as §3
Influenza A virus [9] = assay: Antiviral activity against oseltamivir-resistant Influenza A/WSN/33 (H1N1) virus expressing neuraminidase H274Y mutant gene infected in BALB/c mouse assessed as log reduction in lung viral titer at 90 mg/kg, im administered as single dose and measured after 4 days; assay type: functional, A/WSN/1933(H1N1); conditions: route intramuscular; how it was run: as §2

## CCC(CC)[C@H](NC(C)=O)[C@@H]1[C@H](O)[C@@H](C(=O)O)C[C@H]1NC(=N)N [PERAMIVIR ANHYDROUS]
Mus musculus [1]
  Activity: Non-toxic
Influenza A virus [2]
  FC: 1.5
Influenza A virus [3]
  Activity: inactive
Mus musculus [4]
  Activity: Toxic
Influenza A virus [5]
  Activity: inactive
Influenza A virus [6]
  FC: 1.5
Mus musculus [7]
  Activity: Non-toxic
Influenza A virus [8]
  Activity: inactive
Influenza A virus [9]
  FC: 1.5
